Experimental data reported in publication PMC5839499 (Biomolecules & Therapeutics, 2018).
Entries after “also recorded” stand apart in the source; their conditions may differ.

Legend:
Cytotoxicity assay [1] = format: cell-based; settings: human, HepG2 cells
Method in brief: (§1)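 MTT assay. Cells were seeded at 2–3×10⁴ cells/well and cultured 24 h. Test compound was added at a final 0.1–100 μM for 48 h. MTT (5 mg in PBS, pH 7.2) was added for 4 h at 37°C, then DMSO. Absorbance was read at 540 nm; % viability = treated/untreated absorbance ×100; n=3.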

[2] = system: HIT-T15, GLUTag, and HepG2; assay: Cytotoxicity assay; format: cell-based; settings: MTT, 48 h
Method in brief: as §1

Cytotoxicity assay [3] = format: cell-based; settings: mouse, GLUTag L cells
Method in brief: as §1

human GPR119 = target: T1, human GPR119 (Homo sapiens, UniProt Q8TDV5); assay: cAMP accumulation assay; format: cell-based
T1 sequence (Q8TDV5 1-335): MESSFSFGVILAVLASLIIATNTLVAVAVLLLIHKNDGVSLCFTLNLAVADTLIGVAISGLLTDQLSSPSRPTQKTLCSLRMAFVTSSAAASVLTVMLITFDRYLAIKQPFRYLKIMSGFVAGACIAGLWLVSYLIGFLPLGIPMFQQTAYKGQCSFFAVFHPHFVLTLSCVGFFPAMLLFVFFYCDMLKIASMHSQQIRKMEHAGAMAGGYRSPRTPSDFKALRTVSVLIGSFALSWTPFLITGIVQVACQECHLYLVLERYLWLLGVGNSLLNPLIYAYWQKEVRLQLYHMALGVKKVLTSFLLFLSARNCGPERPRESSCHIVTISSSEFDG
Method in brief: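 CHO-K1 cells carry doxycycline-inducible human GPR119 and a CRE-driven beta-lactamase reporter. Cells were seeded at 10⁴ cells/well, induced with doxycycline 1 ug/mL, and treated 5 h with test compound at varying concentrations (DMSO stocks diluted in medium). cAMP was read by ratiometric FRET beta-lactamase substrate, in triplicate per concentration, from ≥3 independent experiments.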

[4] = Aqueous solubility in the buffer; format: physicochemical
normal C57BL/6J mice [5] = assay: Oral glucose tolerance test, single administration in normal mice; format: in vivo
DIO mice = assay: Oral glucose tolerance test, repeat administration for 4 weeks in DIO mice; format: in vivo
Method in brief: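 17-week-old male DIO mice were dosed orally once daily for 4 weeks with vehicle (0.5% methyl cellulose), test compound, MBX2982 10 mg/kg, linagliptin 1 mg/kg, or combinations. OGTT was run on days 1 and 29 in overnight-fasted mice: dose, then an oral 2 g/kg glucose bolus 30 min later. Tail-vein glucose was read by glucometer at 0–120 min, and AUC0–2h was calculated.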

HIT-T15 cells = assay: Insulin release assay; format: cell-based, hamster
Method in brief: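 HIT-T15 cells were seeded at 2×10⁵ cells/well and grown 48 h. They were washed in Krebs-Ringer bicarbonate buffer (pH 7.4, 0.2% BSA) and preincubated 60 min at 37°C with 5 mM glucose. Stimulation was with 0.1 uM test compound at 15 mM glucose, 60 min, 37°C; GSIS used 100 nM at 0, 3 and 15 mM glucose, 1 h. Supernatant insulin was measured by ELISA in triplicate.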

[6] = Pharmacokinetics of YH18968 in normal mice; format: in vivo, C57BL/6J mice; settings: male, C57BL/6J, mouse, plasma
Method in brief: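 Overnight-fasted 8-week-old male C57BL/6J mice, with free access to water, received 1 mg/kg iv via tail vein or oral doses of 1, 10 and 100 mg/kg as a suspension in 0.5% methyl cellulose; n=2 per time point. Plasma underwent protein precipitation and LC-MS/MS quantification. Parameters, including F, came from non-compartmental analysis.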

GLUTag cells = assay: GLP-1 release assay; format: cell-based, murine
Method in brief: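 GLUTag cells (DMEM, 10% FBS) were seeded at 10⁵ cells/well and grown 48 h. They were washed twice with serum-free DMEM, then exposed to 0.1 uM test compound in serum-free DMEM at 37°C for 120 min. Supernatant was clarified by 5-min centrifugation, and GLP-1 was measured by ELISA in triplicate.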

normal C57BL/6J mice [7] = assay: Blood active GLP-1 levels after single oral administration in normal mice; format: in vivo; settings: 10 mg/kg oral, 30 minutes after administration, overnight-fasted mice
Method in brief: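 Overnight-fasted male C57BL/6J mice (n=6) got a single oral dose of test compound, alone or with linagliptin (1 mg/kg). The control got 0.5% methyl cellulose vehicle. Blood was drawn 30 min after dosing, and active GLP-1 was measured against the vehicle group.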

In the case of `CCc1cnc(N2CCC(c3nc(COc4ccc(-n5cnnn5)cc4)cs3)CC2)nc1` [MBX2982, reference compound], the CC50 at 48 h (Cytotoxicity assay [1]) is reported as 15900 nM, the “concentration up to which cytotoxicity was not observed” value [2] is reported as 1000 nM and the CC50 at 48 h (Cytotoxicity assay [3]) is reported as 12200 nM. For the same compound, the EC50 (human GPR119) was 11.2 nM.

For `CC(C)c1nc(N2CCN(c3ncc(-c4ccc(-n5cnn([C@H]6CCOC6)c5=O)c(F)c4)cc3C#N)CC2)no1` [YH18968, (S)-5-(3-fluoro-4-(5-oxo-1-(tetrahydrofuran-3-yl)-1,5-dihydro-4H-1,2,4-triazol-4-yl)phenyl)-2-(4-(5-isopropyl-1,2,4-oxadiazol-3-yl)piperazin-1-yl)nicotinonitrile], the aqueous solubility [4] was “poor”, the “AUC for blood glucose in OGTT versus vehicle control” value (normal C57BL/6J mice [5]; single oral 0.1, 1, and 10 mg/kg, dose-dependent) was “significantly lowered” and the “glucose lowering effect compared with 30 mg/kg of MBX2982” value (normal C57BL/6J mice [5]; single oral 1 and 10 mg/kg) was “more potent glucose lowering effects”. For the same compound, the “concentration up to which cytotoxicity was not observed” value [2] was 5000 nM, the “AUC for blood glucose in OGTT versus vehicle control, day 1” value (DIO mice; 1 mg/kg oral once daily, day 1, DIO mice) was “significantly lowered; also recorded: significant decrease” and the “glucose lowering effect compared with 10 mg/kg of MBX2982, day 1” value (DIO mice; 1 mg/kg oral, day 1, DIO mice) was “more potent glucose lowering effect”. For the same compound, the “glucose-stimulated insulin secretion (GSIS)” value (HIT-T15 cells; 100 nM, 3 and 15 mM glucose, 1 h) was “enhanced in a glucose-dependent manner”, the “insulin release without glucose” value (HIT-T15 cells; 100 nM, cells incubated without glucose, 1 h) was “no effect” and the insulin secretion (HIT-T15 cells; HIT-T15 cell, 0.1 uM, 15 mM glucose, 60 min) was 1.9 fold. It also gave an AUC(0-inf) ([6]; iv, 1 mg/kg) of 1620 ng·h/mL, an AUC(0-t) ([6]; iv, 1 mg/kg) of 1380 ng·h/mL and an MRT ([6]; iv, 1 mg/kg) of 3.4 h. The Vd ([6]; iv, 1 mg/kg) was 2.11 L/kg, the clearance ([6]; iv, 1 mg/kg) was 10.3 mL/min/kg and the Tmax ([6]; po) was 0.5 h. For the same compound, the bioavailability ([6]; po) was 4.8 to 40%, the AUC(0-inf) ([6]; po, 1 mg/kg) was 720 ng·h/mL and the AUC(0-t) ([6]; po, 1 mg/kg) was 550 ng·h/mL. For the same compound, the Cmax ([6]; po, 1 mg/kg) was 169 ng/mL, the Tmax ([6]; po, 1 mg/kg) was 0.5 h and the bioavailability ([6]; po, 1 mg/kg) was 40%. For the same compound, the half-life ([6]; po, 1 mg/kg) was 3.1 h, the AUC(0-inf) ([6]; po, 10 mg/kg) was 2960 ng·h/mL and the AUC(0-t) ([6]; po, 10 mg/kg) was 2470 ng·h/mL. For the same compound, the Cmax ([6]; po, 10 mg/kg) was 760 ng/mL, the Tmax ([6]; po, 10 mg/kg) was 0.5 h and the bioavailability ([6]; po, 10 mg/kg) was 18%. For the same compound, the half-life ([6]; po, 10 mg/kg) was 2.6 h, the AUC(0-inf) ([6]; po, 100 mg/kg) was 15800 ng·h/mL and the AUC(0-t) ([6]; po, 100 mg/kg) was 6540 ng·h/mL. The Cmax ([6]; po, 100 mg/kg) was 1470 ng/mL, the Tmax ([6]; po, 100 mg/kg) was 0.5 h and the bioavailability ([6]; po, 100 mg/kg) was 4.8%. For the same compound, the half-life ([6]; po, 100 mg/kg) was 9.2 h, the GLP-1 secretion (GLUTag cells; GLUTag cell, 0.1 uM, 120 min) was 2.3 fold and the EC50 (GLUTag cells; Mus musculus, GLUTag, read-out: EC50, GLP-1 secretion) was 0.1 nM. The EC50 (human GPR119) was 2.8 nM, the “potency on human GPR119 relative to MBX2982” value (human GPR119; more potent than MBX2982 (EC50 11.2 nM, same assay)) was “approximately 4 fold” and the “potency of human GPR119 activation relative to MBX2982” value (human GPR119; more potent than the reported effect of MBX2982 (EC50 8.33 nM, HEK293)) was “approximately 3 fold”. For the same compound, the “increase of active GLP-1 levels compared to the vehicle control” value (normal C57BL/6J mice [7]) was 2.7 fold.

In the case of `CC#CCn1c(N2CCC[C@@H](N)C2)nc2c1c(=O)n(Cc1nc(C)c3ccccc3n1)c(=O)n2C` [linagliptin, reference compound], the “AUC blood glucose level in OGTT” value (DIO mice; 1 mg/kg of linagliptin, DIO mice) is reported as “near normal range”.
